Assay results published in ChEMBL document CHEMBL3352121, “Modulation of Activity Profiles for Largazole-Based HDAC Inhibitors through Alteration of Prodrug Properties” (ACS Med Chem Lett, 2014).
Active and inactive are the calls of the source. The calls are words filed in the database; no cut-off is given here.

Legend:
HCT-116 [1] = test: In vivo inhibition of HDAC in tumor of human HCT116 cells xenografted nu/nu mouse assessed as increase in histone hyperacetylation at 10 mg/kg, ip after 4 to 24 hrs by immunoblotting method; assay type: functional, organism-based; design: dose 10 mg/kg
How it was run: (§1)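 HCT116 xenograft mice were dosed intraperitoneally at 10 or 50 mg/kg. Tumors were excised after 4, 12 and 24 h, n = 2. Histone hyperacetylation in tumor tissue was assessed by immunoblotting.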

HCT-116 [2] = test: In vivo inhibition of HDAC in tumor of human HCT116 cells xenografted nu/nu mouse assessed as increase in histone hyperacetylation at 50 mg/kg, ip after 4 to 24 hrs by immunoblotting method; assay type: functional, organism-based; design: dose 50 mg/kg; how it was run: as §1
[3] = Drug metabolism in tumor of human HCT116 cells xenografted nu/nu mouse assessed as time for maximum largazole thiol level at 10 mg/kg, ip by HPLC-MS method; assay type: ADME, organism-based, Neoplasm, HCT-116; design: dose 10 mg/kg, route intraperitoneal; conditions: in vivo
[4] = Drug metabolism in tumor of human HCT116 cells xenografted nu/nu mouse assessed as time for maximum largazole thiol level at 50 mg/kg, ip by HPLC-MS method; assay type: ADME, organism-based, Neoplasm, HCT-116; design: dose 50 mg/kg, route intraperitoneal; conditions: in vivo
HCT-116 [5] = test: In vivo inhibition of HDAC in tumor of human HCT116 cells xenografted nu/nu mouse assessed as increase in histone hyperacetylation at 50 mg/kg, po after 4 to 12 hrs by immunoblotting method; assay type: functional, organism-based; design: dose 50 mg/kg
How it was run: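 Mice bearing HCT116 xenografts were dosed intraperitoneally at 10 or 50 mg/kg, or orally at 50 mg/kg. Tumors were excised at 4, 12 and 24 h. Histone hyperacetylation in the tumors was assessed by immunoblot, n = 2.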

[6] = Drug metabolism in human HCT116 cells protein lysate solution assessed as largazole thiol formation at 25 ug/mL after 30 mins by HPLC-MS method; assay type: ADME, cell-based; conditions: hct-116, 0.5 h
[7] = Drug metabolism in tumor of human HCT116 cells xenografted nu/nu mouse assessed largazole thiol formation at 50 mg/kg, po by HPLC-MS method; conditions: in vivo
HCT-116 [8] = test: In vivo inhibition of HDAC in tumor of human HCT116 cells xenografted nu/nu mouse assessed as increase in histone hyperacetylation at 50 mg/kg, ip after 4 hrs by immunoblotting method; assay type: functional, organism-based; design: dose 50 mg/kg; how it was run: as §1
[9] = target: Histone deacetylase (Homo sapiens) (UniProt Q13547+O15379+Q9UBN7+Q92769+Q9UQL6+Q8WUI4+Q9BY41+Q96DB2+P56524+Q9UKV0+Q969S8); test: Inhibition of HDAC in human HCT116 cells assessed as increase in histone H3 (Lys9/14) hyperacetylation after 8 to 24 hrs by immunoblotting method; assay type: cell-based; conditions: HCT-116
How it was run: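 HCT116 cells were treated across a dose range. Cellular HDAC inhibition was read as histone H3 (Lys9/14) hyperacetylation by immunoblot at 8 and 24 h post-treatment.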

Serum = test: Drug metabolism in mouse serum assessed as largazole thiol formation after 0.25 to 1440 mins by HPLC-MS method; assay type: ADME, cell-free
Histone deacetylase 1 = Histone deacetylase 1 (Homo sapiens, UniProt Q13547); test: Inhibition of HDAC1 (unknown origin) incubated for 30 mins in presence of BSA and DTT by fluorescence assay
Sequence of Histone deacetylase 1 (Q13547 whole entry): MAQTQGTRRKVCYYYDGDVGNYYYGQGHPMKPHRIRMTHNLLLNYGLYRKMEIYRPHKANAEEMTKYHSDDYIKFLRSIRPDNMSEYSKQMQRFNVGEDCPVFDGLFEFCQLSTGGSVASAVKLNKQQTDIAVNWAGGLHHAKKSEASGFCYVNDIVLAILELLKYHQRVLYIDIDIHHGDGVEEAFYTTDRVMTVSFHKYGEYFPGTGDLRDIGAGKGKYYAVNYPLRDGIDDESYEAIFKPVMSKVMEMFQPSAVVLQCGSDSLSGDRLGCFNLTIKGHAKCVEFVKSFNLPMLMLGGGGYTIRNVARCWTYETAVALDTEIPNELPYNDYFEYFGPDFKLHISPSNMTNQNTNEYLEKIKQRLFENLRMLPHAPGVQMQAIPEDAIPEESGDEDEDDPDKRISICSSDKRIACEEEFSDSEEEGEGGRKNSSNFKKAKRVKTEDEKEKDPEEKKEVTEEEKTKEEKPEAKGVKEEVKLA

[10] = target: T1, Histone deacetylase 8 (Homo sapiens) (UniProt Q9BY41); test: Inhibition of HDAC8 (unknown origin) at 1 uM incubated for 30 mins in presence of BSA and DTT by fluorescence assay
T1 sequence (whole entry): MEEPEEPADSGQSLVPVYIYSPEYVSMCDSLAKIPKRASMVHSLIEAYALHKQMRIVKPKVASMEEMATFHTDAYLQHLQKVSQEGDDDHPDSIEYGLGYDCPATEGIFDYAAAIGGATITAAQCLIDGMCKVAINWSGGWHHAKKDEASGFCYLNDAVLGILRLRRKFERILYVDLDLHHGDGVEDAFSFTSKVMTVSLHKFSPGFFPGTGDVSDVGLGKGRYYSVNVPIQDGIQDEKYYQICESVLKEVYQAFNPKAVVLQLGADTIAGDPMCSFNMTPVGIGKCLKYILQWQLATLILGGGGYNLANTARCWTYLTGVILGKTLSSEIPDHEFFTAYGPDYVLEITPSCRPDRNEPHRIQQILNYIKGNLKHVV
How it was run: (§2)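 Purified HDAC isoforms were tested up to a maximum of 1 μM. IC50 values are averages of duplicate experiments. Disulfide compounds were pretreated with DTT to reduce the disulfide bond.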

[11] = target: T2, Polyamine deacetylase HDAC10 (Homo sapiens, UniProt Q969S8); test: Inhibition of HDAC10 (unknown origin) incubated for 30 mins in presence of BSA and DTT by fluorescence assay; how it was run: as §2
T2 sequence (Q969S8 whole entry): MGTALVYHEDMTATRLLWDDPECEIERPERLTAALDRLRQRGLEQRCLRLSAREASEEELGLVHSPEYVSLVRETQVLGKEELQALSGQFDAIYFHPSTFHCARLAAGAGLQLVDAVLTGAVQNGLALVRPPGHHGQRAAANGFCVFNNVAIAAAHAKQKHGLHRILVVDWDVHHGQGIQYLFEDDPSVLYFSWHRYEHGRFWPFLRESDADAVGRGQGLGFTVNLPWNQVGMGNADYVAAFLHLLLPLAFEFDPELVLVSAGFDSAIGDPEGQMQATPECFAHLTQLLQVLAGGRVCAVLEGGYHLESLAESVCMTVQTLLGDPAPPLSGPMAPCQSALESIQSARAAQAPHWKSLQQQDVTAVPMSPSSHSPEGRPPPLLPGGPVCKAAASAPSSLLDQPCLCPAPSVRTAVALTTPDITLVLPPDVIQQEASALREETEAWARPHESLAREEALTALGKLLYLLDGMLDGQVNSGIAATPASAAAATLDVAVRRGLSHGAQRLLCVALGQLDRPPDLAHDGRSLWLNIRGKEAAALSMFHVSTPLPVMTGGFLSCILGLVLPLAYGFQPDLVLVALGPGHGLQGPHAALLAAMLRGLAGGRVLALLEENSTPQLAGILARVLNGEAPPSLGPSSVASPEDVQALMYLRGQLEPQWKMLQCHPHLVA

[12] = target: T3, Histone deacetylase 7 (Homo sapiens) (UniProt Q8WUI4); test: Inhibition of HDAC7 (unknown origin) at 1 uM incubated for 30 mins in presence of BSA and DTT by fluorescence assay; how it was run: as §2
T3 sequence (whole entry): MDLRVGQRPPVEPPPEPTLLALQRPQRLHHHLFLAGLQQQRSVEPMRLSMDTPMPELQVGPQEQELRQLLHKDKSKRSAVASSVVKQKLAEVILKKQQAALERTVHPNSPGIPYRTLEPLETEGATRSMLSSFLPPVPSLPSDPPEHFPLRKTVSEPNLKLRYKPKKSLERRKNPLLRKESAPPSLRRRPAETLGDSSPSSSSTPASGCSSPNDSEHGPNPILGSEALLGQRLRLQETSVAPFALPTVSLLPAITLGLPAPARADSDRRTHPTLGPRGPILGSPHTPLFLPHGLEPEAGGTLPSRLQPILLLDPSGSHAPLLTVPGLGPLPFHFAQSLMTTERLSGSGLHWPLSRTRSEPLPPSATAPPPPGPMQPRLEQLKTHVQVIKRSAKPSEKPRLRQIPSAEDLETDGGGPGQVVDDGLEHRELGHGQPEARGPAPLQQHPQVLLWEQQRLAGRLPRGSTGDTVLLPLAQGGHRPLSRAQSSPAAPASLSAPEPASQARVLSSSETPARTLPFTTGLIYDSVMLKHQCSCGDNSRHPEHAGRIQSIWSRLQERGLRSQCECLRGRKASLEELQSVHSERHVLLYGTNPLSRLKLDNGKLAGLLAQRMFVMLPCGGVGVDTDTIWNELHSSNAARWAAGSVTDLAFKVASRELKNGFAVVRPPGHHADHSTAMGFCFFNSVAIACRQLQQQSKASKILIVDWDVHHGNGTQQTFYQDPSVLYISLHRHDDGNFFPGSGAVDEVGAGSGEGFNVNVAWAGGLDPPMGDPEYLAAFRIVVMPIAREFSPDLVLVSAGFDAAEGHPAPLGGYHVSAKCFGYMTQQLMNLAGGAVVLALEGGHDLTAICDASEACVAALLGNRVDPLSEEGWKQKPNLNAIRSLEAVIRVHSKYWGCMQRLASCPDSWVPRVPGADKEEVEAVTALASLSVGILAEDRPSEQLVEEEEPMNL

[13] = target: T4, Protein deacetylase HDAC6 (Homo sapiens) (UniProt Q9UBN7); conditions: 1 uM
T4 sequence (whole entry): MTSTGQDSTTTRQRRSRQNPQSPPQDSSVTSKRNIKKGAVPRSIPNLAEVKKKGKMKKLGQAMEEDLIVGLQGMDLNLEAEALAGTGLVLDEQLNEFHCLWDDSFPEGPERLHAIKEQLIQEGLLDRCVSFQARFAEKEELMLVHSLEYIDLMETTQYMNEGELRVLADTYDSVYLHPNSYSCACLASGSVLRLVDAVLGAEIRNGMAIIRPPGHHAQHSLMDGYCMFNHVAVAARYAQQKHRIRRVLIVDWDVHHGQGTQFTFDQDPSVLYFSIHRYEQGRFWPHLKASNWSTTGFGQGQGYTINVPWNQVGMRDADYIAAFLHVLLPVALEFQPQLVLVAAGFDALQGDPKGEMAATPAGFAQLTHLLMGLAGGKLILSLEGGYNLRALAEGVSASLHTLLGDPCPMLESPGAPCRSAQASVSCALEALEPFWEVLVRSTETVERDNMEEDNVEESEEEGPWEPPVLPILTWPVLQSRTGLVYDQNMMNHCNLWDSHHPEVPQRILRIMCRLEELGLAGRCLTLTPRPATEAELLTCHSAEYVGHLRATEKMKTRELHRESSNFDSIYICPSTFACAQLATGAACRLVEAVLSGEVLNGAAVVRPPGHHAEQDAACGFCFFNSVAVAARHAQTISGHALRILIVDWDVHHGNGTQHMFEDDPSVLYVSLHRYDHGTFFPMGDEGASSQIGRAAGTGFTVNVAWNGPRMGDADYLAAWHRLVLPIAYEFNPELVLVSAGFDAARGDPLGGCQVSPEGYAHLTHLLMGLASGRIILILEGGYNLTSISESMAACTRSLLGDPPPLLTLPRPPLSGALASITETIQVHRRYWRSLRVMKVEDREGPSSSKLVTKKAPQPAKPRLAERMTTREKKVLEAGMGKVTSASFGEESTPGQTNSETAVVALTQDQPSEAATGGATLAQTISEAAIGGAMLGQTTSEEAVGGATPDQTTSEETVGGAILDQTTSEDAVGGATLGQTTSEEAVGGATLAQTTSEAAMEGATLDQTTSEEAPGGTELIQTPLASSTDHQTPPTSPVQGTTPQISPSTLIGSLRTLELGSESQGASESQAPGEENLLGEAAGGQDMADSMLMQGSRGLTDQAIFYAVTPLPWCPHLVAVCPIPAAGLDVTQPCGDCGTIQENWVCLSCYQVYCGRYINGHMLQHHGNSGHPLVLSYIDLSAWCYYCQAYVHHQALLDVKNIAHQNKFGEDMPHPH

Histone deacetylase 9 = Histone deacetylase 9 (Homo sapiens, UniProt Q9UKV0); test: Inhibition of HDAC9 (unknown origin) at 1 uM incubated for 30 mins in presence of BSA and DTT by fluorescence assay; how it was run: as §2
Sequence of Histone deacetylase 9 (Q9UKV0 whole entry): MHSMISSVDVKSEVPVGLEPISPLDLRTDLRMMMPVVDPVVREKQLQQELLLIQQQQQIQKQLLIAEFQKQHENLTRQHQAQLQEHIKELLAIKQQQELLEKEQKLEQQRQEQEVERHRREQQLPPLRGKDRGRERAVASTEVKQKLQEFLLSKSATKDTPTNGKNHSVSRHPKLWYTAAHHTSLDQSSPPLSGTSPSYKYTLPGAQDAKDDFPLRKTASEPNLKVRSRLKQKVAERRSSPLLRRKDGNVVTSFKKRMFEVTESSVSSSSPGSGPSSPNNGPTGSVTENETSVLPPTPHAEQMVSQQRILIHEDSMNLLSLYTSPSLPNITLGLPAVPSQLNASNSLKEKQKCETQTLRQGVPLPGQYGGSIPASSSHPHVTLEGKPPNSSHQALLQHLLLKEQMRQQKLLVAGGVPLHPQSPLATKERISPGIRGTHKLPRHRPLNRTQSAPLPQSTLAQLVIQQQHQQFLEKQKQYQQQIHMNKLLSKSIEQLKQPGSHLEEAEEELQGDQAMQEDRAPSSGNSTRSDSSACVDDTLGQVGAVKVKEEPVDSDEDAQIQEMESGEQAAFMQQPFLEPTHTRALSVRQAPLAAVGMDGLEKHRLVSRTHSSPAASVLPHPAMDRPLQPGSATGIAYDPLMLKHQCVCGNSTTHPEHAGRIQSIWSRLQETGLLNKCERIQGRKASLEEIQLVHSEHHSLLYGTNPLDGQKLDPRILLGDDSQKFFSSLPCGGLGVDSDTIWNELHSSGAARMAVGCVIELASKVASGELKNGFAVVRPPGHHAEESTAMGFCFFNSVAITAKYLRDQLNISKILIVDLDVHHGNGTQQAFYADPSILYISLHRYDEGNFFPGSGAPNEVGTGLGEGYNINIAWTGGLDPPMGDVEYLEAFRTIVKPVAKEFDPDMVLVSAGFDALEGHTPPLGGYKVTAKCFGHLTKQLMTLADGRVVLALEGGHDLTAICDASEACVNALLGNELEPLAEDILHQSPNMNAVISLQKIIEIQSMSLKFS

Histone deacetylase 5 = Histone deacetylase 5 (Homo sapiens, UniProt Q9UQL6); test: Inhibition of HDAC5 (unknown origin) at 1 uM incubated for 30 mins in presence of BSA and DTT by fluorescence assay; how it was run: as §2
Sequence of Histone deacetylase 5 (Q9UQL6 whole entry): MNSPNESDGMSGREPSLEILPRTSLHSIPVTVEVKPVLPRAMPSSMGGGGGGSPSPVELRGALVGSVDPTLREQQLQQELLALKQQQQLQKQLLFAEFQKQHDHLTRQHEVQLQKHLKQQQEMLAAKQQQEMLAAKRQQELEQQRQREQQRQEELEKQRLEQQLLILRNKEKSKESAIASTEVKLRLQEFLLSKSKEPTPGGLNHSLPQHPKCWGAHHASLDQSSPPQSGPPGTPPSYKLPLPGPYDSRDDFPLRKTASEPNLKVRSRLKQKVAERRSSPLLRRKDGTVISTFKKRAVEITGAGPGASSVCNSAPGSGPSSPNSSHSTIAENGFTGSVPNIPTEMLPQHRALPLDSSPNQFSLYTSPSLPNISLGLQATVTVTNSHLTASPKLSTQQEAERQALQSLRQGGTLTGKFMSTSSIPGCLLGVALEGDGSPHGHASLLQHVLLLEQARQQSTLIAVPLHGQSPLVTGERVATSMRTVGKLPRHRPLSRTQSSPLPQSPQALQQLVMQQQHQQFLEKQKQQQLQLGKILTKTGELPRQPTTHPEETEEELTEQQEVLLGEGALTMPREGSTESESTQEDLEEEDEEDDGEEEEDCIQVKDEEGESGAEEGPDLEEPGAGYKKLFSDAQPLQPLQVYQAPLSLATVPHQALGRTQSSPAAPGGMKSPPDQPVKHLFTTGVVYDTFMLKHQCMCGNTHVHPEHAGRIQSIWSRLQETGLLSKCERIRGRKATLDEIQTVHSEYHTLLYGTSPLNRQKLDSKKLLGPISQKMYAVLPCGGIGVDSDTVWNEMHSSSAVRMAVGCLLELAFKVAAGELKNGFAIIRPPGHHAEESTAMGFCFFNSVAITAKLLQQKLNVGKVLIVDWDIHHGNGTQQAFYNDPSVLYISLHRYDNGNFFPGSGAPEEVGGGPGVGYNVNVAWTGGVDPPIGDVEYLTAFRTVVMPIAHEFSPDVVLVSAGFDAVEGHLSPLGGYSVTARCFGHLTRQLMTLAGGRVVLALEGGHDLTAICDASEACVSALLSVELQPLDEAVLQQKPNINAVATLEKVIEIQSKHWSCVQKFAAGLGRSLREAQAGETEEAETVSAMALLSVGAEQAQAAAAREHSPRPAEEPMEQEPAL

CCCCCCCC(=O)SCC/C=C/[C@@H]1CC(=O)NCc2nc(cs2)C2=N[C@@](C)(CS2)C(=O)N[C@@H](C(C)C)C(=O)O1 [LARGAZOLE]
inhibition (HCT-116 [1]): Active | inhibition (HCT-116 [2]): Active | Tmax [3]: 4 h | Tmax [4]: 4 h | inhibition (HCT-116 [5]): Active | Drug metabolism [6]: metabolite_detected | Drug metabolism [7]: metabolite_detected | inhibition (HCT-116 [8]): Active | inhibition [9]: Dose-dependent effect | Drug metabolism (Serum): metabolite_detected

C/C=C1\NC(=O)[C@H]2CSSCC/C=C/[C@H](CC(=O)N[C@H](C(C)C)C(=O)N2)OC(=O)[C@H](C(C)C)NC1=O [ROMIDEPSIN]
IC50 (Histone deacetylase 1): 800 pM | inhibition [10]: 36% | IC50 [11]: 900 pM | inhibition [12]: 34% | inhibition [13]: 45% | inhibition (Histone deacetylase 9): 45% | inhibition (Histone deacetylase 5): 22%
